Hits are enriched below; roughly 1% of the tested compounds scored in any of these assays.
Arr AP2 block: human beta-arrestin and AP2 interaction inhibition; inhibition, % at 10 µM; FITC-arrestin peptide / GST-AP2 beads, flow cytometry; AP2 beta2 appendage carries R879A mutation; actives 0.31% (n = 340,000);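 active = inhibition above a set limit, near 3 SD of compounds lacking own fluorescence, cut at about 54% in these data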
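system = GST-tagged AP2 beta2-adaptin appendage (R879A) on 4 µm glutathione beads | reagent = FITC-labelled arrestin peptide probe, 50 nM final | schedule = compound with beads 12 min RT, then probe 1 h RT | signal = HyperCyt-sampled flow cytometry, FL1 channel, ex 488/em 535 nm | read-out = percent response from loss of bead-bound FITC fluorescence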
Hep lipid drop: hepatic lipid droplet formation modulation; AML12 mouse hepatocytes, oleate lipid droplets, BODIPY imaging; actives 0.4% (n = 240,000); inhibition, % at 6.5 µM; AID 1656;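 active = lipid droplet intensity inhibited by at least 50%, with more than 500 cells counted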
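Technique: fluorescence imaging, 20x objective, two fields per well / Assay system: AML12 hepatocytes (mouse) / Measure: % inhibition of lipid droplet signal / Doses: 6.5 µM single-point dosing / Incubation: overnight exposure / Reagent: 100 µM oleic acid challenge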
pCIP destab: compounds decreasing mouse p/CIP protein stability; actives 0.01% (n = 290,000); F442A p/CIP-EGFP cells, EGFP fluorescence, 16 h; decrease of EGFP signal, % at 10 µM;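 active = EGFP signal decrease of at least 30% at 10 µM or well 3 SD below plate mean, unless failing retest; inactive = the rest, including hits failing retest or dose response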
CTSL1 counter: cathepsin L1 inhibition, PFM18AAP counter-screen | inhibition, % at 5.96 µM | AID 1906 | actives 0.49% (n = 300,000) | recombinant F. hepatica cathepsin L1, Z-Leu-Arg-MCA fluorescence;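 active = inhibition above the mean of all tested compounds plus 3 SD, set per screening campaign, cut at about 17% in these data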
Arr-AP2 CP1: blocks beta-arrestin peptide binding to human AP2. AID 504908. GST-AP2 beads, FITC arrestin peptide binding, flow cytometry; GST-fused beta2-adaptin appendage, R879A mutant. actives 2% (n = 1,300). shares compounds with Arr AP2 block. inhibition, % at 10 µM;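 active = inhibition above a set limit, roughly 3 SD of non-fluorescent compound noise, cut at about 38% in these data; inactive = inhibition at or below that limit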;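 also: loss of bead fluorescence from 50 nM FITC arrestin peptide bound to appendage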
GST GSH counter: disrupts GST binding to glutathione beads, arrestin-AP2 artifact; shares compounds with Arr AP2 block; GST-fluorescein binding to GSH beads, fluorescence, counter-screen; inhibition, % at 10 µM; actives 2% (n = 1,300); AID 588338;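 active = inhibition above 50%, about 3 SD of the inhibition seen with non-fluorescent compounds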;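 also: fluorescein maleimide labelled GST captured on 4 micron glutathione beads; higher means more loss of bead fluorescence from quenching or blocked binding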
A number is an active result; i = inactive; nt = no result shown.

SMILES | Arr AP2 block | Hep lipid drop | pCIP destab | CTSL1 counter | Arr-AP2 CP1 | GST GSH counter
O=C(Nc1cc([N+](=O)[O-])ccc1N1CCCC1)c1ccccc1 | i | nt | i | i | nt | nt
CN1C(=O)Cc2cc(S(=O)(=O)NCc3cccs3)ccc21 | i | i | i | i | nt | nt
COc1cc(OC)cc(C(=O)NC(C(=O)NNC(=O)c2ccc(C)cc2)C(C)C)c1 (stereo not drawn) | 62.9 | nt | nt | nt | i | i
Cc1cc(O)ccc1N/C=C/c1onc(C)c1[N+](=O)[O-] | 99 | i | i | i | i | i
O=C(/C=C/c1ccc(Cl)cc1)NCCCN1CCOCC1 | i | i | i | i | nt | nt
O=C(Nc1nnc(CCN2CCCCC2)s1)c1ccc(Br)cc1 | i | i | i | i | nt | nt
CC[n+]1c(/C=C/Nc2ccccc2)oc2ccc(OC)cc21 | 58 | i | i | i | i | i
CCOc1cc(N2CCOCC2)c(OCC)cc1NC(=O)COC(=O)c1ccccc1OC(F)F | i | nt | nt | nt | nt | nt
Cc1cccc(-n2nc(C)c3c2NC2=C(C(=O)CCC2)C3c2ccccn2)c1 (stereo not drawn) | i | i | i | i | nt | nt
Cc1cc(NC(=O)CCC(=O)N(Cc2cccnc2)C(C(=O)NC(C)(C)C)c2ccccc2Cl)no1 (stereo not drawn) | 57 | i | i | i | i | i
COc1cc2c(cc1NC(=O)CSCC(=O)O)oc1ccccc12 | i | nt | i | i | nt | nt
COc1ccc(NC(=O)c2cc(Br)c(Br)s2)cn1 | i | i | i | i | nt | nt
CCOc1ccccc1NC(=O)CSc1nc2ccccc2nc1N1CCCC1 | i | i | i | i | nt | nt
COc1cc2c(cc1NC(=O)C(C)Sc1ccc(C)cc1)oc1ccccc12 (stereo not drawn) | i | nt | i | i | i | nt
CC1(C)Cc2c(sc3c2c(=O)n(Cc2ccccc2)c2nncn32)CO1 | 62.2 | nt | i | nt | i | i
CC(C)(C)n1nc2c(c1NC(=O)c1ccccc1)CS(=O)(=O)C2 | i | i | i | i | nt | nt
O=C(NCCCN1CCCC1=O)c1cc(=O)c2ccccc2o1 | 74.0 | i | i | i | i | i
Cc1sc2nc(CN3CCOCC3)nc(N3CCOCC3)c2c1C | 58 | i | i | i | i | i
CCn1cc(C(=O)N[C@@H](C)C(=O)OC)c(=O)c2cc3c(cc21)OCO3 | 55 | i | i | i | i | i
CCOC(=O)Cc1csc(N/N=C/c2ccccc2)n1 | i | i | i | i | nt | nt
CCN(CC(=O)Nc1ccc(NC(C)=O)cc1)C(=O)CCN1C(=O)c2cccc([N+](=O)[O-])c2C1=O | 63.9 | i | i | i | i | i
CCOC(=O)/C(C#N)=N/Nc1ccccc1OC | i | i | i | i | nt | nt
CCOc1ccc(CN2CCN(Cc3cc4ccccc4o3)CC2CCO)cc1 (stereo not drawn) | 66 | i | i | i | i | i
COc1ccc(-c2nn(-c3ccccc3)cc2/C=C(\C#N)S(=O)(=O)c2ccccc2)cc1OC | 78 | i | i | i | i | i
Cc1nnc(SCCn2c(Br)nc3c2c(=O)[nH]c(=O)n3C)s1 | 95 | nt | i | i | i | i
SMILES | Arr AP2 block | Hep lipid drop | pCIP destab | CTSL1 counter | Arr-AP2 CP1 | GST GSH counter
CCOC(=O)C1=C(COC(=O)Cc2c(F)cccc2Cl)NC(=O)NC1C (stereo not drawn) | i | nt | nt | nt | i | i
Cc1ccc(C2=C(c3ccc([N+](=O)[O-])cc3)C(=O)OC2)cc1C | 54 | i | i | i | i | i
CCCN1C(=O)/C(=C\C=C2/Sc3ccccc3N2CC)SC1=S | nt | i | i | nt | nt | nt
COc1cc(OC)cc(C(=O)N2CCN(C(=O)c3ccc(OC)c(OC)c3)CC2)c1 | i | i | i | i | nt | nt
COc1ccc(NC(=O)CCN(c2ccc(OC)cc2)S(=O)(=O)c2ccc(C)c(C)c2)cc1 | 65 | nt | nt | nt | i | i
CC(=O)N/N=C/c1cc([N+](=O)[O-])ccc1OCCOc1ccccc1 | i | i | i | i | nt | nt
CCOC(=O)C1=C(COC(=O)c2ccccc2[N+](=O)[O-])NC(=O)NC1C (stereo not drawn) | i | nt | nt | i | nt | nt
Cc1csc(SCc2ccccc2C(=O)O)n1 | i | nt | i | i | nt | nt
COC(=O)CNC(=O)C(NC(=O)OCc1ccccc1)C(C)C (stereo not drawn) | i | i | i | i | nt | nt
Cc1ccc(N2CCCn3c2cc(C)c(C#N)c3=O)cc1C | i | i | i | i | nt | nt
Cc1cc(NC(=O)c2c(F)cccc2F)n(-c2nc3ccccc3[nH]2)n1 | i | nt | i | i | i | i

Assay outcomes (PubChem)
